# Screening results (PubChem)
# The list is not random: actives were taken first. Their share in the collection is about 2%.
# dFosB act-1: activators of mouse delta FosB homodimer | actives 0.99% (n = 340,000) | P13346 | purified delta FosB, TAMRA-CDK5 oligo fluorescence polarization; percent of positive-control signal above neutral wells | activation, % at 25 µM;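 active means mean activation above about 17%, with every replicate also reaching it, limit read from the data, passing the limit was not always enough; inconclusive means only one of the two conditions met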
# Target sequence (P13346 whole entry, looked up): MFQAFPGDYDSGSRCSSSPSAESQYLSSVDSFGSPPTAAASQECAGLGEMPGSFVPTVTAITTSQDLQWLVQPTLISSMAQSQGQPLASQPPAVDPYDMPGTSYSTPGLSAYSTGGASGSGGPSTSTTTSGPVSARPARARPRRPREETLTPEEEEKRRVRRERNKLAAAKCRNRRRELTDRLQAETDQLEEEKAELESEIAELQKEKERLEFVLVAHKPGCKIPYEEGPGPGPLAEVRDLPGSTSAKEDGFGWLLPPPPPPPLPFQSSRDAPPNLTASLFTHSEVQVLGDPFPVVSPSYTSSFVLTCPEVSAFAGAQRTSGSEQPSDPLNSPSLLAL
# SR-BI uptake up: SR-BI HDL lipid transfer activation. AID 504775. activation, % at 12.5 µM. actives 0.096% (n = 320,000). CHO ldlA[mSR-BI] cells, DiI-HDL uptake fluorescence, 3 h; 100 = double the neutral-control signal;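 active means mean replicate activation of at least 60% and every replicate at or above 60%; inconclusive means mean or all-replicate condition met, but not both; inactive means mean below 60% and not all replicates reaching 60%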;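 further: 0% = median plate neutral-control signal and 100% = twice that signal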
#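 Material: SR-BI-overexpressing, LDLR-lacking CHO cells | Dosing: Single compound concentration, delivered by pin transfer | Probe or stimulus: Labelled HDL, 10 µg/mL | Signal: Bottom-read cell fluorescence after medium removal, ex 550/em 595 nm | Schedule: 3 h, 37 °C | Evaluation: HDL uptake via cellular fluorescence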
# SR-BI DiI inh: inhibitors of mouse SR-BI mediated HDL lipid uptake | ldlA[mSR-BI] CHO cells, DiI-HDL uptake fluorescence, 3 h | inhibition, % at 12.5 µM | actives 0.96% (n = 320,000) | AID 488896;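 active means mean replicate inhibition of at least 70% and a set share of replicates each scoring 70 or more; inconclusive means meets just one of the two criteria; inactive means fails both criteria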;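 further: 0% = median of neutral control wells and 100% = median of positive control wells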
# CDK5 inh: blocks human CDK5/p35 kinase activity; Q00535+Q15078; Recombinant CDK5/p35, ADP-Glo luminescence, 60 min; inhibition, % at 10 µM; actives 0.01% (n = 330,000);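 active means highest replicate inhibition of at least 50% and at least 75% of replicates reaching 50%; inconclusive means only one of the two criteria met; inactive means both criteria failed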;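 further: plate controls were DMSO neutral control for no effect and GW8510 at 10 µM for full effect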
# dFosB act-2: activators of mouse delta FosB homodimer DNA binding | activation, % at 24.9 µM | 2,400 tested, under 10 active | shares compounds with dFosB act-1 | AID 588690 | purified delta FosB, TAMRA-CDK5 oligo fluorescence polarization; normalised: neutral wells 0, positive control 100;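 active means highest replicate activation at or above 34% and every replicate reaching that threshold; inconclusive means meets only one of the two criteria; inactive means meets neither criterion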;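 further: higher polarization means more probe DNA bound by delta FosB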
# * hit, by the source's call; ? = inconclusive; . = no result shown.
SMILES,dFosB act-1,SR-BI uptake up,SR-BI DiI inh,CDK5 inh,dFosB act-2
NS(=O)(=O)c1ccc(NC(=O)/C=C/c2cn(-c3ccccc3)nc2-c2cccc(Cl)c2)cc1,141.6*,-33.5,33.5,-1.4,2.0
Cc1ccc(-c2nsc(SCC(=O)Nc3ccc4c(c3)OCO4)n2)cc1,24.1*,12.7,-12.7,-1.3,2.5
O=C(CNC(=O)c1ccccc1Br)N/N=C/c1ccccc1O,8.9,0.8,-0.8,0.0,.
CN(C1CCCC1)C1CCN(C(=S)Nc2cc(F)cc(F)c2)CC1,-5.1,14.1,-14.1,1.9,.
CCC(=O)c1cn(CC(=O)Nc2ccc(C)cc2)c2ccccc12,-2.7,-19.4,19.4,0.4,.
COc1ccc(CC(=O)Nc2ccc(-c3nnc(-c4ccccc4)o3)cc2)cc1OC,119.8*,-24.9,24.9,-0.5,-7.0
CCCOc1ccc(-c2c(C(=O)N/N=C/c3ccc(OCC)cc3)nnn2-c2nonc2N)cc1,1.3,-62.2,62.2,-2.1,.
Cn1ncc2c(N3CCC(Cc4ccccc4)CC3)ncnc21,-3.9,16.4,-16.4,-1.1,.
COc1ccc(NS(=O)(=O)c2cc(NC(=O)c3cc(=O)c4ccccc4o3)ccc2OC)cc1,48.0*,-52.4,52.4,-0.8,5.6
O=C(NCc1ccccc1)Nc1cc(Cl)ccc1Cl,39.9*,1.4,-1.4,1.0,1.8
Cc1cc(=O)n2c(C(=O)Nc3ccc(C)c(C)c3)c(C(=O)Nc3ccccc3)sc2n1,34.1*,-49.5,49.5,-2.5,0.8
COc1cc(OC)c(NC(=O)c2sc3ncn(CC(=O)N4CCN(c5ccccn5)CC4)c(=O)c3c2C)cc1Cl,23.6*,-57.8,57.8,2.8,0.4
COc1ccc(NC(=O)COC(=O)c2cccn2C)cc1S(=O)(=O)N1CCCCC1,3.4,-13.8,13.8,2.9,.
CC(C)Oc1ccc(C(=O)OCC(=O)N2CCCc3ccccc32)cc1,-18.9,-4.7,4.7,-0.7,.
C=C(C)CN(CC)C(=O)CN1C(=O)NC(C)(c2ccc3ccccc3c2)C1=O (stereo not drawn),-2.4,5.4,-5.4,0.3,.
COc1cc2[nH]c(=O)c(C(=O)NCCCN3CCOCC3)c(O)c2cc1OC,33.1*,-36.0,36.0,2.9,1.8
Cc1cccc(NC(=O)CCc2nc3sc4c(c3c(=O)[nH]2)CCCC4)c1,20.2*,0.5,-0.5,-6.1,2.6
Cc1cc(C)c(NC(=O)Cn2c(=O)c3cccn3c3ccccc32)c(C)c1,39.2*,0.1,-0.1,-1.2,2.8
C[N+](C)(C)CC(=O)N/N=C/c1c2ccccc2cc2ccccc12,30.9*,24.2,-24.2,.,1.0
CCOC(=O)c1oc2ccccc2c1NC(=O)c1cccc(OC)c1,-18.8,-18.8,18.8,2.5,.
COCc1cc(C)nc(OCC(=O)N/N=C/c2ccc(-c3cc([N+](=O)[O-])ccc3C)o2)c1C#N,9.8,-23.4,23.4,-0.2,.
Oc1ccc(C(c2nnnn2CCc2ccccc2)N2CCN(c3nc4ccccc4s3)CC2)cc1 (stereo not drawn),-13.3,-50.9,50.9,2.8,.
CC(NC(=O)CN(c1cccc(C(F)(F)F)c1)S(C)(=O)=O)c1ccccc1 (stereo not drawn),1.1,6.0,-6.0,0.2,.
CN(CC(=O)Nc1c(Cl)cccc1Cl)C(=O)Cc1cccs1,-6.1,17.7,-17.7,0.0,.
O=C(CSc1nnnn1-c1ccccc1)Nc1nsc(-c2ccc(Cl)cc2)n1,58.2*,-4.4,4.4,2.1,2.2
SMILES,dFosB act-1,SR-BI uptake up,SR-BI DiI inh,CDK5 inh,dFosB act-2
O=C(Cc1ccccc1)NC(NC(=S)Nc1cc(Cl)ccc1Cl)C(Cl)(Cl)Cl (stereo not drawn),22.0*,-16.7,16.7,1.2,-0.2
COc1cc(C(=O)Nc2nc3ccc(S(C)(=O)=O)cc3s2)cc(OC)c1C,30.1*,-69.1,69.1,-1.0,1.4
CCN1C(=O)[C@@H]2[C@H](C1=O)[C@@H]1C[C@H]3C(=O)N(CC)C(=O)[C@H]3[C@@H]3C1=C(C(=O)N1C(=O)OC(=NCC4CC4)[C@]31C)[C@@H]2C,0.1,42.7,-42.7,0.7,.
Cn1c(NC(=O)c2cccc(Cn3cc(Cl)cn3)c2)nc2ccccc21,11.7,-51.1,51.1,-0.2,.
Cc1cc(C(=O)N/N=C/c2cc(Br)cc(Br)c2OC(=O)c2cccc(F)c2)n[nH]1,52.7*,-121.5,121.5*,1.1,4.2
Cc1ccccc1NC(=O)C1CCN(c2cc(-c3ccccc3)nc3ncnn23)CC1,24.3*,-1.3,1.3,-0.8,-4.6
COc1ccc(-c2cc(C)no2)cc1S(=O)(=O)N1CCOc2ccc(C)cc21,44.1*,2.1,-2.1,1.7,-5.8
CC(=O)Oc1ccc(C(=O)O)c(OC(C)=O)c1,-0.5,41.2,-41.2,0.5,.
O=C(Nc1ccc(Cl)c(Cl)c1)N1CCCCCC1,3.3,-10.9,10.9,-1.4,.
Cc1ccc(NC(=O)CCC(=O)NNC(=O)COc2cccc3ccccc23)c(C)c1,32.9*,-31.3,31.3,-2.3,4.6
O=C(Nc1cccc(S(=O)(=O)N2CCOCC2)c1)C1CCCCN1S(=O)(=O)c1ccccc1 (stereo not drawn),-10.1,11.5,-11.5,-1.6,.
CCOc1ccc(NC(=S)N2CCc3cc(OC)c(OC)cc3C2COc2ccc3c(C)cc(=O)oc3c2)cc1 (stereo not drawn),50.0*,-19.5,19.5,0.1,3.1
COc1cccc(-c2csc(N3CCN(C(=S)Nc4ccccc4)CC3)n2)c1,0.9,-67.9,67.9,0.9,.
Cc1cc2nc(-c3ccc(SCC(=O)Nc4ccc5c(c4)OCCO5)nc3)[nH]c2cc1C,31.6*,-22.8,22.8,0.1,2.6
O=C(N/N=C/c1cccnc1)c1ccc([N+](=O)[O-])cc1,-7.5,3.3,-3.3,-1.7,.
Cc1c(C(=O)Nc2cccc([N+](=O)[O-])c2)csc1-c1ccccc1,58.1*,-88.6,88.6*,-0.6,6.3
O=C(COc1ccccc1C(=O)O)Nc1nc2ccc([N+](=O)[O-])cc2s1,25.0*,3.1,-3.1,-0.8,0.3
Cc1ccccc1OCc1nc(-c2ccc(NC(=O)c3ccc4c(c3)OCO4)cc2)no1,19.3*,-90.6,90.6*,0.1,0.2
COCCCNC(=O)C[C@H]1C[C@H](C(=O)N2CCOCC2)[C@@]2(CCC3CCCC3)c3[nH]c4ccc(Cl)cc4c3CCN2C1=O,-3.6,25.4,-25.4,1.3,.
CN1CCN(S(=O)(=O)c2cccc(C#N)c2)C(c2ccccc2)C1 (stereo not drawn),-3.8,14.3,-14.3,-3.2,.
Cc1c(CNCCc2ccc(Cl)cc2)c(C(=O)O)c(C)n1Cc1ccccc1,-4.8,15.7,-15.7,-2.1,.
C/C(=N\N=C(/N)SC1CC(=O)N(c2ccc(Cl)cc2)C1=O)c1cccs1 (stereo not drawn),-7.4,-35.2,35.2,1.4,.
COc1cccc(-n2cnc3c(sc4nc(N5CCOCC5)c5c(c43)CCCC5)c2=O)c1,-0.9,-52.5,52.5,-0.2,.
